This note sets out measurements from ChEMBL document CHEMBL3758168, “Hybrid triazoles: Design and synthesis as potential dual inhibitor of growth and efflux inhibition in tuberculosis” (Eur J Med Chem, 2016).

In series [1] the test system is Mycobacterium tuberculosis. The experiment in a line: Antibacterial activity against Mycobacterium tuberculosis H37Rv ATCC 27294T assessed as amikacin MIC at 64 ug/ml after 7 days by microdilution checkerboard assay. Particulars: 168 h. It is filed as functional. Summed up: (§1)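 Two-dimensional checkerboard in H37Rv at 10^5 CFU/ml in MB7H9/OADC. Partner drug (amikacin, EtBr, isoniazid, ofloxacin or rifampin) two-fold serially diluted across columns 3-11. Test compound two-fold serially diluted down rows 2-6. Plates incubated 7 days at 37 °C, then MTT added overnight. […] Run in triplicate.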
Background: Dilution methods test growth across graded concentrations, often in twofold steps.

Series [2] can be described thus: Ratio of compound IC50 to thioridazine IC50 for human MDM. It is filed as ADME. Particulars: read-out: Ratio IC50.
Series [3] deals with Mycobacterium tuberculosis. The experiment in a line: Antibacterial activity against Mycobacterium tuberculosis H37Rv ATCC 27294T assessed as ethidium bromide MIC at 4 ug/ml after 7 days by microdilution checkerboard assay. Type of series: functional. Particulars: 168 h. In short, it runs like this: as §1
Series [4] concerns Mycobacterium tuberculosis. The experiment in a line: Antibacterial activity against Mycobacterium tuberculosis H37Rv ATCC 27294T assessed as amikacin MIC at 16 ug/ml after 7 days by microdilution checkerboard assay. Type of series: functional. Particulars: 168 h. In short, it runs like this: as §1
The subject of series [5] is Mycobacterium tuberculosis. The experiment in a line: Antibacterial activity against Mycobacterium tuberculosis H37Rv ATCC 27294T assessed as amikacin MIC at 2 ug/ml after 7 days by microdilution checkerboard assay. Particulars: 168 h. It is filed as functional. Summed up:
as §1

The test system of series [6] is Mycobacterium tuberculosis. The experiment in a line: Antibacterial activity against Mycobacterium tuberculosis H37Rv ATCC 27294T assessed as rifampin MIC at 4 ug/ml after 7 days by microdilution checkerboard assay. Type of series: functional. Particulars: 168 h. In short, it runs like this: (§2)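 M. tuberculosis H37Rv grown in MB7H9 + 10% OADC at 37 °C to OD600 0.8; plates inoculated at 10^5 CFU/ml. Rifampicin two-fold serially diluted across columns, test compound two-fold diluted down rows (two-dimensional checkerboard). Sealed, 37 °C for seven days, then MTT added and incubated overnight. MIC read as no colour change. Triplicate.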

Series [7] concerns Mycobacterium tuberculosis. Put plainly: Modulation factor, ratio of amikacin MIC to compound MIC for Mycobacterium tuberculosis H37Rv ATCC 27294T at 128 ug/ml in presence of amikacin. It is filed as functional.
Series [8] deals with Mycobacterium tuberculosis. The experiment in a line: Antibacterial activity against Mycobacterium tuberculosis H37Rv ATCC 27294T assessed as rifampin MIC at 16 ug/ml after 7 days by microdilution checkerboard assay. It is filed as functional. Particulars: 168 h. Summed up:
as §2

Series [9] relates to Mycobacterium tuberculosis. Put plainly: Antibacterial activity against Mycobacterium tuberculosis H37Rv ATCC 27294T assessed as rifampin MIC at 128 ug/ml after 7 days by microdilution checkerboard assay. Type of series: functional. Particulars: 168 h. In short, it runs like this:
as §2

Series [10] deals with Mycobacterium tuberculosis. Put plainly: Antibacterial activity against Mycobacterium tuberculosis H37Rv ATCC 27294T assessed as isoniazid MIC at 32 ug/ml after 7 days by microdilution checkerboard assay. Type of series: functional. Particulars: 168 h. Summed up: as §1
Series [11] has as its system Mycobacterium tuberculosis. The experiment in a line: Antibacterial activity against Mycobacterium tuberculosis H37Rv ATCC 27294T assessed as ethidium bromide MIC at 32 ug/ml after 7 days by microdilution checkerboard assay. Particulars: 168 h. Type of series: functional. In short, it runs like this:
as §1

Series [12] concerns Mycobacterium tuberculosis. Put plainly: Antibacterial activity against Mycobacterium tuberculosis H37Rv ATCC 27294T assessed as ethidium bromide MIC at 16 ug/ml after 7 days by microdilution checkerboard assay. Particulars: 168 h. Type of series: functional. Summed up: as §1
Series [13] has as its system Mycobacterium tuberculosis. Put plainly: Antibacterial activity against Mycobacterium tuberculosis H37Rv ATCC 27294T assessed as amikacin MIC at 32 ug/ml after 7 days by microdilution checkerboard assay. Type of series: functional. Particulars: 168 h. In short, it runs like this:
as §1

Series [14] has as its system Mycobacterium tuberculosis. The experiment in a line: Antibacterial activity against Mycobacterium tuberculosis H37Rv ATCC 27294T assessed as amikacin MIC at 128 ug/ml after 7 days by microdilution checkerboard assay. Type of series: functional. Particulars: 168 h. Summed up: as §1
Series [15] concerns Mycobacterium tuberculosis. The experiment in a line: Antibacterial activity against Mycobacterium tuberculosis H37Rv ATCC 27294T assessed as isoniazid MIC at 8 ug/ml after 7 days by microdilution checkerboard assay. Particulars: 168 h. Type of series: functional. Summed up:
as §1

As usually defined, the MIC is the smallest concentration in the dilution series that meets the test's criterion for growth inhibition. On to `CCCSc1nnc(COc2ccccc2C2=NOC(c3ccc(Cl)cc3Cl)C2)n1NC(=O)CCl` (stereo not given), for which the minimum inhibitory concentration (MIC) in [1] was 1 µg/mL; in series [3], 12.5 µg/mL; in series [4] it was 1 µg/mL; in series [5], 1 µg/mL; in series [6], 0.5 µg/mL; in series [8], 0.5 µg/mL. The MIC in series [9] came out at 0.0156 µg/mL; in [10] it was 0.1 µg/mL; in [11] it was 12.5 µg/mL; in [12], 12.5 µg/mL; in series [13] it was 1 µg/mL; in series [14], 0.125 µg/mL. Further, the MIC in series [15] is 0.1 µg/mL. Further, the selectivity ratio in series [2] turned out to be 3. Moreover, the Ratio in series [7] was 16.
